Reference: ChEMBL document CHEMBL4130552, “Design, synthesis and biological evaluation of novel benzimidazole amidines as potent multi-target inhibitors for the treatment of non-small cell lung cancer” (Eur J Med Chem, 2018)
Activity calls are given as the source filed them. The rule behind the calls is not given here.

system: A549; experiment: Antiproliferative activity against human A549 cells after 72 hrs by MTT assay; assay type: functional, cell-based; details: A549, 72 h
Method in brief: (§1)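 Cells seeded at 5000/well on day 0 in medium with 10% FBS, 2 mM L-glutamine, penicillin/streptomycin, 37 °C, 5% CO2. Compounds added at five 10-fold dilutions with DMSO ≤0.1%, then 72 h exposure. MTT absorbance converted to percentage growth versus untreated wells. IC50 by linear regression between bracketing concentrations. Quadruplicate points, three independent experiments.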

Structure (SMILES)	IC50 [nM]
CC(C)NC(=N)c1ccc2[nH]c(-c3ccc(OCc4cn(-c5ccc(Cl)cc5)nn4)cc3)nc2c1.Cl	50
N=C(N)c1ccc2[nH]c(-c3ccc(OCc4cn(-c5ccc(Cl)cc5)nn4)cc3)nc2c1	50
Clc1ccc(-n2cc(COc3ccc(-c4nc5cc(C6=NCCN6)ccc5[nH]4)cc3)nn2)cc1	60
FC(F)(F)c1ccc(-n2cc(COc3ccc(-c4nc5cc(C6=NCCN6)ccc5[nH]4)cc3)nn2)cc1	590
Ic1ccc(-n2cc(COc3ccc(-c4nc5cc(C6=NCCN6)ccc5[nH]4)cc3)nn2)cc1	> 100000

system: CFPAC-1; experiment: Antiproliferative activity against human CFPAC-1 cells after 72 hrs by MTT assay; assay type: functional, cell-based; details: CFPAC-1, 72 h; method in brief: as §1

Structure (SMILES)	IC50 [nM]
CC(C)NC(=N)c1ccc2[nH]c(-c3ccc(OCc4cn(-c5ccc(Cl)cc5)nn4)cc3)nc2c1.Cl	> 100000
N=C(N)c1ccc2[nH]c(-c3ccc(OCc4cn(-c5ccc(Cl)cc5)nn4)cc3)nc2c1	18500
Clc1ccc(-n2cc(COc3ccc(-c4nc5cc(C6=NCCN6)ccc5[nH]4)cc3)nn2)cc1	16900
FC(F)(F)c1ccc(-n2cc(COc3ccc(-c4nc5cc(C6=NCCN6)ccc5[nH]4)cc3)nn2)cc1	650
Ic1ccc(-n2cc(COc3ccc(-c4nc5cc(C6=NCCN6)ccc5[nH]4)cc3)nn2)cc1	860

system: A549; experiment: Downregulation of TGM2 protein expression in human A549 cells at 2 times antiproliferative IC50 after 48 hrs by Western blot method; assay type: functional, cell-based; details: not given
Method in brief: (§2)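 Lysis in RIPA buffer (20 mM Tris-HCl pH 7.5, 150 mM NaCl, EDTA, EGTA, 1% NP-40, 1% deoxycholate, protease inhibitors). Blocking 1 h in 4% BSA/TBST, primary antibody overnight at 4 °C, HRP secondary 1 h, chemiluminescence. Densitometry normalised to alpha-tubulin; two independent experiments.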

Structure (SMILES)	Activity
CC(C)NC(=N)c1ccc2[nH]c(-c3ccc(OCc4cn(-c5ccc(Cl)cc5)nn4)cc3)nc2c1.Cl	inactive

target: T1, MAP kinase p38 (Homo sapiens, UniProt O15264+Q15759+Q16539+P53778); experiment: Inhibition of MAPK p38 (unknown origin); assay type: protein assay; details: not given

Structure (SMILES)	IC50 [nM]
Brc1ccc(-c2c[nH]c([C@@H]3Cc4ccccc4CN3)n2)cc1	1900
Cc1ccc(-n2nc(C(C)(C)C)cc2NC(=O)Nc2nc(CCOCc3ccncc3)cs2)cc1	586

system: HeLa; experiment: Antiproliferative activity against human HeLa cells after 72 hrs by MTT assay; assay type: functional, cell-based; details: not given; method in brief: as §1

Structure (SMILES)	IC50 [nM]
CC(C)NC(=N)c1ccc2[nH]c(-c3ccc(OCc4cn(-c5ccc(Cl)cc5)nn4)cc3)nc2c1.Cl	17500
N=C(N)c1ccc2[nH]c(-c3ccc(OCc4cn(-c5ccc(Cl)cc5)nn4)cc3)nc2c1	800
Clc1ccc(-n2cc(COc3ccc(-c4nc5cc(C6=NCCN6)ccc5[nH]4)cc3)nn2)cc1	220
FC(F)(F)c1ccc(-n2cc(COc3ccc(-c4nc5cc(C6=NCCN6)ccc5[nH]4)cc3)nn2)cc1	2690
Ic1ccc(-n2cc(COc3ccc(-c4nc5cc(C6=NCCN6)ccc5[nH]4)cc3)nn2)cc1	420

system: A549; experiment: Induction of apoptosis in human A549 cells assessed as late apoptotic cells at 2 times antiproliferative IC50 after 48 hrs by Annexin V-FITC/propidium iodide staining based fluorescence microscopic method (reference value: 0%); assay type: functional; details: not given

Structure (SMILES)	Activity [%]
CC(C)NC(=N)c1ccc2[nH]c(-c3ccc(OCc4cn(-c5ccc(Cl)cc5)nn4)cc3)nc2c1.Cl	40

system: A549; experiment: Induction of apoptosis in human A549 cells assessed as early apoptotic cells at 2 times antiproliferative IC50 after 48 hrs by Annexin V-FITC/propidium iodide staining based fluorescence microscopic method (reference value: 0.52%); assay type: functional; details: not given

Structure (SMILES)	Activity [%]
CC(C)NC(=N)c1ccc2[nH]c(-c3ccc(OCc4cn(-c5ccc(Cl)cc5)nn4)cc3)nc2c1.Cl	28.33

target: Cellular tumor antigen p53 (Homo sapiens) (UniProt P04637); experiment: Inhibition of p53 phosphorylation at Ser-15 residue in human A549 cells at 2 times antiproliferative IC50 after 48 hrs by Western blot method; assay type: cell-based; details: not given; method in brief: as §2
Sequence (P04637 whole entry, looked up): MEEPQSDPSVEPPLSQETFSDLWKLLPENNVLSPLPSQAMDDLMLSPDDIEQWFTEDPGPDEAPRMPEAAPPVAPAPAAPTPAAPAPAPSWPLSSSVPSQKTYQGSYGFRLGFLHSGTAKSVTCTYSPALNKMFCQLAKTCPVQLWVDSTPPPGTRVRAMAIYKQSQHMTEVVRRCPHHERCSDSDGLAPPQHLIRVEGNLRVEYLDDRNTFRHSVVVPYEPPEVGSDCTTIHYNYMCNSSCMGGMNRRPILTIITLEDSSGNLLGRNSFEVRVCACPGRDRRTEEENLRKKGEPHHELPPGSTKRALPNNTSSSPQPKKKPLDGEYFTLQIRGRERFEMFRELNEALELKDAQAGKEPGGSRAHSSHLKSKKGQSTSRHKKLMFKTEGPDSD

Structure (SMILES)	inhibition
CC(C)NC(=N)c1ccc2[nH]c(-c3ccc(OCc4cn(-c5ccc(Cl)cc5)nn4)cc3)nc2c1.Cl	Active

system: A549; experiment: Downregulation of CDK9/CyclinT1 protein expression in human A549 cells at 2 times antiproliferative IC50 after 48 hrs by Western blot method; assay type: functional, cell-based; details: not given; method in brief: as §2

Structure (SMILES)	Activity
CC(C)NC(=N)c1ccc2[nH]c(-c3ccc(OCc4cn(-c5ccc(Cl)cc5)nn4)cc3)nc2c1.Cl	inactive

system: WI-38; experiment: Antiproliferative activity against human WI38 cells after 72 hrs by MTT assay; assay type: cell-based; details: WI-38, 72 h; method in brief: as §1

Structure (SMILES)	IC50 [nM]
CC(C)NC(=N)c1ccc2[nH]c(-c3ccc(OCc4cn(-c5ccc(Cl)cc5)nn4)cc3)nc2c1.Cl	8040
N=C(N)c1ccc2[nH]c(-c3ccc(OCc4cn(-c5ccc(Cl)cc5)nn4)cc3)nc2c1	5030
Clc1ccc(-n2cc(COc3ccc(-c4nc5cc(C6=NCCN6)ccc5[nH]4)cc3)nn2)cc1	2240
FC(F)(F)c1ccc(-n2cc(COc3ccc(-c4nc5cc(C6=NCCN6)ccc5[nH]4)cc3)nn2)cc1	690
Ic1ccc(-n2cc(COc3ccc(-c4nc5cc(C6=NCCN6)ccc5[nH]4)cc3)nn2)cc1	220

system: A549; experiment: Induction of apoptosis in human A549 cells assessed as viable cells at 2 times antiproliferative IC50 after 48 hrs by Annexin V-FITC/propidium iodide staining based fluorescence microscopic method (reference value: 99.48%); assay type: functional; details: not given

Structure (SMILES)	Activity [%]
CC(C)NC(=N)c1ccc2[nH]c(-c3ccc(OCc4cn(-c5ccc(Cl)cc5)nn4)cc3)nc2c1.Cl	28.89

system: SW-620; experiment: Antiproliferative activity against human SW620 cells after 72 hrs by MTT assay; assay type: functional, cell-based; details: SW-620, 72 h; method in brief: as §1

Structure (SMILES)	IC50 [nM]
CC(C)NC(=N)c1ccc2[nH]c(-c3ccc(OCc4cn(-c5ccc(Cl)cc5)nn4)cc3)nc2c1.Cl	48700
N=C(N)c1ccc2[nH]c(-c3ccc(OCc4cn(-c5ccc(Cl)cc5)nn4)cc3)nc2c1	7570
Clc1ccc(-n2cc(COc3ccc(-c4nc5cc(C6=NCCN6)ccc5[nH]4)cc3)nn2)cc1	3650
FC(F)(F)c1ccc(-n2cc(COc3ccc(-c4nc5cc(C6=NCCN6)ccc5[nH]4)cc3)nn2)cc1	6350
Ic1ccc(-n2cc(COc3ccc(-c4nc5cc(C6=NCCN6)ccc5[nH]4)cc3)nn2)cc1	370

system: A549; experiment: Downregulation of PDE5 protein expression in human A549 cells at 2 times antiproliferative IC50 after 48 hrs by Western blot method; assay type: functional, cell-based; details: not given; method in brief: as §2

Structure (SMILES)	Activity
CC(C)NC(=N)c1ccc2[nH]c(-c3ccc(OCc4cn(-c5ccc(Cl)cc5)nn4)cc3)nc2c1.Cl	inactive

target: T1, MAP kinase p38; experiment: Inhibition of p38 phosphorylation at Thr180/Tyr182 residues in human A549 cells at 2 times antiproliferative IC50 after 48 hrs by Western blot method; assay type: cell-based; details: not given; method in brief: as §2

Structure (SMILES)	inhibition
CC(C)NC(=N)c1ccc2[nH]c(-c3ccc(OCc4cn(-c5ccc(Cl)cc5)nn4)cc3)nc2c1.Cl	Active

system: A549; experiment: Induction of apoptosis in human A549 cells assessed as necrotic cells at 2 times antiproliferative IC50 after 48 hrs by Annexin V-FITC/propidium iodide staining based fluorescence microscopic method (reference value: 0%); assay type: functional; details: not given

Structure (SMILES)	Activity [%]
CC(C)NC(=N)c1ccc2[nH]c(-c3ccc(OCc4cn(-c5ccc(Cl)cc5)nn4)cc3)nc2c1.Cl	2.78
